The record followed here is ChEMBL document CHEMBL4007430, “Synthesis and Cytostatic and Antiviral Profiling of Thieno-Fused 7-Deazapurine Ribonucleosides” (J Med Chem, 2017).

Data set [1] relates to HCT-116. The data set is described as follows: Cytotoxicity against human HCT116 cells assessed as cell growth inhibition after 72 hrs by MTS assay. It is filed as functional, cell-based. The note with it: HCT-116, 72 h. A digest of the protocol:
(§1)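 Cells were exposed to compound for 3 days, then stained with MTS as a quantitative metabolic read-out. IC50 is the concentration that inhibits cell growth by 50%.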

Data set [2] in a line: Cytotoxicity against human K562-TAX cells assessed as cell growth inhibition after 72 hrs by MTS assay. It is filed as functional, cell-based. A digest of the protocol: as §1
Background: Formazan colour is commonly taken as a measure of viable cells.

The subject of a further data set is K562. The data set can be described thus: Cytotoxicity against human K562 cells assessed as cell growth inhibition after 72 hrs by MTS assay. It is filed as functional, cell-based. The note with it: K562, 72 h. The procedure, abridged: as §1
Data set [3] relates to Hepatitis C virus. The data set can be described thus: Anti-HCV activity against Hepatitis C virus genotype 2a infected in human Huh7 replicon cells after 96 hrs by luciferase reporter gene assay. Type of data set: functional, cell-based, Hepacivirus hominis. Conditions: Huh-7, 96 h. For orientation: A replicon is a self-replicating genome or part of one, used to study replication in cells.

Data set [4] can be described thus: Cytotoxicity against mrp-1/mdr-1 overexpressing human CEM-DNR-bulk cells assessed as cell growth inhibition after 72 hrs by MTS assay. It is filed as functional, cell-based. The procedure, abridged: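 Cells were exposed to compound for 3 days, then stained with MTS as a quantitative metabolic read-out.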
For data set [5], the system named is Hepatitis C virus. The data set is described as follows: Anti-HCV activity against Hepatitis C virus genotype 1b infected in human Huh7 replicon cells after 96 hrs by luciferase reporter gene assay. The note with it: Huh-7, 96 h. Type of data set: functional, cell-based, Hepacivirus hominis.
A further data set concerns HL-60. The data set is described as follows: Cytotoxicity against human HL60 cells assessed as reduction in cell viability after 72 hrs by XTT assay. It is filed as functional, cell-based. Conditions: HL-60, 72 h. The procedure, abridged:
(§2)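 Cells were incubated with compound for 3 days. Viability was then measured with the XTT tetrazolium assay.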

The subject of another data set is HepG2. The data set can be described thus: Cytotoxicity against human HepG2 cells assessed as reduction in cell viability after 72 hrs by XTT assay. It is filed as functional, cell-based. Conditions: HepG2, 72 h. The procedure, abridged:
as §2

The subject of the next data set is MRC5. The data set can be described thus: Cytotoxicity against human MRC5 cells assessed as cell growth inhibition after 72 hrs by MTS assay. It is filed as cell-based. The note with it: MRC5, 72 h. A digest of the protocol:
as §1

Data set [6] concerns HCT-116. The data set can be described thus: Cytotoxicity against p53 deficient human HCT116 cells assessed as cell growth inhibition after 72 hrs by MTS assay. Conditions: HCT-116, 72 h. It is filed as functional, cell-based. A digest of the protocol: as §1
A further data set concerns A549. The data set is described as follows: Cytotoxicity against human A549 cells assessed as cell growth inhibition after 72 hrs by MTS assay. It is filed as functional, cell-based. The note with it: A549, 72 h. A digest of the protocol: as §1
The next data set has as its system U2OS. The data set is described as follows: Cytotoxicity against human U2OS cells assessed as cell growth inhibition after 72 hrs by MTS assay. Type of data set: functional, cell-based.
A further data set concerns HeLa S3. The data set can be described thus: Cytotoxicity against human HeLaS3 cells assessed as reduction in cell viability after 72 hrs by XTT assay. It is filed as functional, cell-based. The note with it: HeLa S3, 72 h. A digest of the protocol:
as §2

A short description of data set [7]: Cytotoxicity against human HuH7 cells. Type of data set: cell-based, Huh-7.
The test system of another data set is CCRF-CEM. The data set can be described thus: Cytotoxicity against human CCRF-CEM cells assessed as cell growth inhibition after 72 hrs by MTS assay.
In a further data set the test system is BJ. The data set can be described thus: Cytotoxicity against human BJ cells assessed as cell growth inhibition after 72 hrs by MTS assay. Type of data set: cell-based. A digest of the protocol: as §1

Bounds are passed on as bounds.

Turning to `Nc1ncnc2c1c1sccc1n2[C@@H]1O[C@H](CO)[C@@H](O)[C@H]1O`, the IC50 in the data set with HCT-116 [1] worked out at 5.39 µM; in data set [2], 4.28 µM; in the data set with K562 it was 6.16 µM; in data set [4] it was 15.2 µM; in the data set on HL-60, 0.31 µM; in the data set with HepG2 it was 0.56 µM. Besides, the IC50 turned out to be 30.3 µM in the data set with MRC5; 4.37 µM with HCT-116 [6]; 11.9 µM in the data set on A549; 2.5 µM in the data set with U2OS; 1.54 µM in the data set with HeLa S3; 6.22 µM in the data set with CCRF-CEM. The IC50 in the data set with BJ stood at 16.8 µM. The concentration giving a half-maximal response (EC50) in the data set on Hepatitis C virus [3] amounted to 13.5 µM; with Hepatitis C virus [5], 5.02 µM. The compound further came in with a CC50 in [7] of 16.4 to 17.2 µM.

Turning to `OC[C@H]1O[C@@H](n2c3ncnc(-c4ccoc4)c3c3ccsc32)[C@H](O)[C@@H]1O`, the IC50 (with HCT-116 [1]; in [2]; in the data set with K562; in [4]; in the data set with HL-60; in the data set with HepG2) was greater than 50 µM each time. For the same compound, the IC50 in the data set on MRC5, in the data set with HCT-116 [6], with A549, in the data set on U2OS, with HeLa S3 and in the data set with CCRF-CEM was greater than 50 µM throughout. In addition, the 50% inhibitory concentration (IC50) in the data set on BJ was greater than 50 µM.

On to `OC[C@H]1O[C@@H](n2c3ccsc3c3c(-c4ccoc4)ncnc32)[C@H](O)[C@@H]1O`, for which the IC50 (with HCT-116 [1]; in [2]; in the data set with K562; in data set [4]; in the data set with HL-60; in the data set on HepG2) was greater than 50 µM in each case. Further, the IC50 in the data set with MRC5 was greater than 50 µM; with HCT-116 [6], greater than 50 µM; in the data set with A549, greater than 50 µM; with U2OS, greater than 50 µM; in the data set with HeLa S3, greater than 50 µM; in the data set with CCRF-CEM, 3.61 µM. The half-maximal inhibitory concentration (IC50) with BJ was determined as 32 µM.

For the compound `OC[C@H]1O[C@@H](n2c3ncnc(-c4cc5ccccc5o4)c3c3ccsc32)[C@H](O)[C@@H]1O`, the 50% inhibitory concentration (IC50) in the data set with HCT-116 [1] was 47.1 µM; in data set [2] it was 14.9 µM; in the data set with K562, 29.7 µM; in [4], 20.6 µM; with HL-60, greater than 50 µM; in the data set on HepG2, greater than 50 µM. Besides, the IC50 in the data set with MRC5 is 37.5 µM; in the data set on HCT-116 [6] it was greater than 50 µM; in the data set with A549, greater than 50 µM; in the data set with U2OS, 33.1 µM; in the data set with HeLa S3 it was greater than 50 µM; in the data set with CCRF-CEM it was 15.9 µM. The IC50 with BJ is 36.8 µM. Besides, the values for the EC50 with Hepatitis C virus [3] and with Hepatitis C virus [5] were 14.1 µM and 2.05 µM, respectively. Further, the 50% cytotoxic concentration (CC50) in [7] was greater than 44.4 µM.

`OC[C@H]1O[C@@H](n2c3ncnc(-c4ccco4)c3c3ccsc32)[C@H](O)[C@@H]1O`: the half-inhibitory concentration (IC50) (in the data set on HCT-116 [1]; in data set [2]; with K562; in [4]; with HL-60; in the data set with HepG2) was greater than 50 µM each time. Besides, the IC50 in the data set on MRC5, in the data set with HCT-116 [6], in the data set on A549, with U2OS, in the data set with HeLa S3 and with CCRF-CEM was greater than 50 µM throughout. In addition, the IC50 in the data set with BJ was greater than 50 µM.

In the case of `OC[C@H]1O[C@@H](n2c3ccsc3c3c(-c4cc5ccccc5o4)ncnc32)[C@H](O)[C@@H]1O`, the IC50 in the data set on HCT-116 [1] is 16.2 µM; in data set [2], 17.9 µM; in the data set with K562, 15.4 µM; in data set [4], 14.4 µM; with HL-60, 2.38 µM; with HepG2 it was 4.28 µM. Moreover, the IC50 turned out to be 32.6 µM in the data set on MRC5; 12.3 µM with HCT-116 [6]; 21.2 µM with A549; 18.5 µM with U2OS; 24.3 µM in the data set with HeLa S3; 6.86 µM in the data set with CCRF-CEM. The 50% inhibitory concentration (IC50) in the data set on BJ amounted to 23 µM. Also, the figures for the 50% effective concentration (EC50) with Hepatitis C virus [3] and in the data set on Hepatitis C virus [5] were 13.9 µM and 2.1 µM, respectively. In data set [7], the half-maximal cytotoxic concentration (CC50) lay in the range of 19.6 to 26.6 µM.

As for `CN(C)c1ncnc2c1c1sccc1n2[C@@H]1O[C@H](CO)[C@@H](O)[C@H]1O`, the IC50 (in the data set on HCT-116 [1]; in data set [2]; with K562; in data set [4]; with HL-60; with HepG2) was greater than 50 µM throughout. Besides, the IC50 in the data set with MRC5 was greater than 50 µM; in the data set with HCT-116 [6] it was greater than 50 µM; with A549 it was greater than 50 µM; with U2OS it was greater than 50 µM; in the data set on HeLa S3, greater than 50 µM; with CCRF-CEM, 47.6 µM. The 50% inhibitory concentration (IC50) in the data set on BJ was greater than 50 µM.

In the case of `CN(C)c1ncnc2c1c1ccsc1n2[C@@H]1O[C@H](CO)[C@@H](O)[C@H]1O`, the IC50 (in the data set with HCT-116 [1]; in [2]; in the data set on K562; in data set [4]; in the data set with HL-60; in the data set on HepG2) was greater than 50 µM throughout. For the same compound, the IC50 in the data set on MRC5, in the data set with HCT-116 [6], in the data set with A549, in the data set on U2OS, with HeLa S3 and in the data set on CCRF-CEM was greater than 50 µM in each case. The concentration for half-maximal inhibition (IC50) in the data set with BJ is greater than 50 µM.

In the case of `Nc1ncnc2c1c1ccsc1n2[C@@H]1O[C@H](CO)[C@@H](O)[C@H]1O`, the IC50 with HCT-116 [1] is 46.7 µM; in [2], 0.82 µM; in the data set with K562 it was 36.3 µM; in data set [4] it was 41.2 µM; in the data set with HL-60, 0.95 µM; in the data set with HepG2, 1.46 µM. Also, the half-inhibitory concentration (IC50) in the data set with MRC5 was greater than 50 µM; in the data set with HCT-116 [6], 10.9 µM; in the data set on A549, 30.1 µM; with U2OS, 0.51 µM; in the data set on HeLa S3 it was greater than 50 µM; in the data set with CCRF-CEM, 0.3 µM. For the same compound, the half-maximal inhibitory concentration (IC50) with BJ was determined as 1.09 µM. Also, the half-maximal effective concentration (EC50) is greater than 44.4 µM in the data set with Hepatitis C virus [3] and 17.5 µM in the data set with Hepatitis C virus [5]. In addition, in [7], the 50% cytotoxic concentration (CC50) is greater than 44.4 µM.

Regarding `CC(C)C(=O)OC[C@H]1O[C@@H](n2ccc(N)nc2=O)[C@](C)(F)[C@@H]1OC(=O)C(C)C` [MERICITABINE], the half-maximal cytotoxic concentration (CC50) in data set [7] was greater than 44.4 µM.

`Nc1ccn([C@@H]2O[C@H](CO)[C@@H](O)C2(F)F)c(=O)n1` [GEMCITABINE]: the IC50 in the data set on MRC5 and in the data set with BJ was greater than 50 µM throughout.

Consider `OC[C@H]1O[C@@H](n2c3ccsc3c3c(-c4ccco4)ncnc32)[C@H](O)[C@@H]1O`, for which the IC50 (in the data set on HCT-116 [1]; in data set [2]; in the data set with K562; in [4]; in the data set with HL-60; with HepG2) was greater than 50 µM each time. The 50% inhibitory concentration (IC50) with MRC5, in the data set on HCT-116 [6], in the data set with A549, in the data set with U2OS, with HeLa S3 and with CCRF-CEM was greater than 50 µM in each case. The IC50 in the data set on BJ is greater than 50 µM.

A word on the IC50: it is the point on the concentration scale where inhibition reaches its midpoint. One may read the EC50 as the concentration that produces a half-maximal response. The term CC50 denotes the concentration giving 50% cytotoxicity. Higher therefore signals better tolerance by the cells.
